In ChEMBL document CHEMBL1156127, “Synthesis, anticonvulsant activity and 3D-QSAR study of some prop-2-eneamido and 1-acetyl-pyrazolin derivatives of aminobenzothiazole” (Eur J Med Chem, 2010):

Assays:
Mus musculus [1] = assay: Anticonvulsant activity in ip dosed albino mouse assessed as absence of hind limb tonic extension after 0.5 hrs by MES test; assay type: functional, Hindlimb; conditions: for ED50: Mus musculus, albino, Hindlimb, ip, 0.5 h
Summary of the method: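 Mice given compound ip at 20–1000 µmol/kg, suspended in 0.5% methyl cellulose/water. Seizure induced 0.5 h later by electroconvulsometer, 50 mA, 60 cycle alternating current, 0.25 s via ear clip electrodes. Protection is reduced duration or absence of hind limb tonic extension. ED50 from at least three doses giving 10–90% protection.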

[2] = Neurotoxicity in ip dosed albino mouse during 1 min by rotarod test; assay type: toxicity, organism-based; conditions: in vivo
Summary of the method: (§1)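 Mice were trained on a 3.2 cm rod turning at 6 rpm, then dosed ip at 20–1000 µmol/kg and tested at 0.5 h. […] PI = TD50/ED50, with ED50 from the MES test.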

Mus musculus [3] = organism: Mus musculus; assay: Protection index, ratio of TD50 to ED50 by MES test for albino mouse; assay type: functional; summary of the method: as §1
Mus musculus [4] = assay: Anticonvulsant activity in ip dosed albino mouse treated 0.5 hrs before PTZ challenge by scPTZ test; assay type: functional
Summary of the method: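 Compound given ip (20–1000 µmol/kg in 0.5% methyl cellulose) 0.5 h before pentylenetetrazole, which was dissolved in 0.9% NaCl and injected subcutaneously in the posterior midline of mice. Onset and severity of convulsions were scored, and ED50 was derived.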

Rattus norvegicus [5] = assay: CNS toxicity in albino rat assessed as duration of immobility at 100 umol/kg, ip after 0.5 hrs by Porsolt's swimpool test (Rvb= 104 +/- 1.8); conditions: in vivo
Mus musculus [6] = assay: Behavioral effect in albino mouse assessed as change in locomotor activity during 10 mins at 100 umol/kg, ip after 0.5 hrs; assay type: functional
Summary of the method: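 Mouse activity counted by actophotometer for 10 min 24 h before dosing, then again 0.5 h after 100 µmol/kg ip. % change = 100 − [(post × 100)/pre]. N = 6, mean ± SEM, Student's t test at p < 0.05.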

Rattus norvegicus [7] = assay: CNS toxicity in albino rat assessed as duration of immobility at 100 umol/kg, ip after 0.5 hrs by Porsolt's swimpool test (Rvb= 92 +/- 1.2); conditions: in vivo
Rattus norvegicus [8] = assay: CNS toxicity in albino rat assessed as duration of immobility at 100 umol/kg, ip after 0.5 hrs by Porsolt's swimpool test (Rvb= 82 +/- 2.9); conditions: in vivo

Compound	pED50 (Mus musculus [1])	ED50 (Mus musculus [1]) [µmol/kg]	TD50 at 1 min [2] [µmol/kg]	PI (Mus musculus [3])	ED50 (Mus musculus [4]) [µmol/kg]	Activity (Rattus norvegicus [5]) [s]	Activity (Mus musculus [6]) [%]	Activity (Rattus norvegicus [7]) [s]	Activity (Rattus norvegicus [8]) [s]
COc1ccc(/C=C/C(=O)Nc2nc3ccccc3s2)cc1	3.36	435	540	1.24					
COc1ccc(/C=C/C(=O)Nc2nc3ccc(C)cc3s2)cc1O	3.57	271	321	1.18					
O=C(/C=C/c1ccc(O)cc1)Nc1nc2ccccc2s1	3.29	517	925	1.78					
CC(=O)N1N=C(Nc2nc3ccc(Cl)cc3s2)CC1c1ccccc1 (configuration not stated)	3.79	161	245	1.52					
Cc1ccc2nc(NC(=O)/C=C/c3ccco3)sc2c1	3.3	505	603	1.19					
O=C(/C=C/c1ccc(Cl)cc1)Nc1nc2ccc([N+](=O)[O-])cc2s1	3.59	259	787	3.03					
CC(=O)N1N=C(Nc2nc3ccccc3s2)CC1c1ccc(O)cc1 (configuration not stated)	3.6	249	513	2.06					
COc1ccc(C2CC(Nc3nc4ccc(Cl)cc4s3)=NN2C(C)=O)cc1O (configuration not stated)	3.89	127	276	2.16	132				
COc1ccc(/C=C/C(=O)Nc2nc3ccc(Cl)cc3s2)cc1O	3.51	320	470	1.46					
CC(=O)N1N=C(Nc2nc3ccccc3s2)CC1c1ccc(Cl)cc1 (configuration not stated)	3.68	209	364	1.73					
O=C(/C=C/c1ccc(Cl)cc1)Nc1nc2ccc(Cl)cc2s1	3.69	204	576	2.82					
COc1ccc(C2CC(Nc3nc4ccc([N+](=O)[O-])cc4s3)=NN2C(C)=O)cc1 (configuration not stated)	3.84	145	246	1.69	149				
CC(=O)N1N=C(Nc2nc3ccc([N+](=O)[O-])cc3s2)CC1c1ccc(O)cc1 (configuration not stated)	3.79	162	210	1.29					
CC(=O)N1N=C(Nc2nc3ccc(C)cc3s2)CC1c1ccco1 (configuration not stated)	3.79	160	243	1.51					
COc1ccc(C2CC(Nc3nc4ccc([N+](=O)[O-])cc4s3)=NN2C(C)=O)cc1O (configuration not stated)	3.75	178	256	1.43					
CC(=O)N1N=C(Nc2nc3ccc(C)cc3s2)CC1c1ccccc1 (configuration not stated)	3.97	106	265	2.49	112	151	23.93		
O=C(/C=C/c1ccco1)Nc1nc2ccc(Cl)cc2s1	3.26	544	658	1.2					
O=C(/C=C/c1ccc(O)cc1)Nc1nc2ccc(Cl)cc2s1	3.49	322	413	1.28					
Cc1ccc2nc(NC(=O)/C=C/c3ccccc3)sc2c1	3.42	380	534	1.4					
O=C(/C=C/c1ccccc1)Nc1nc2ccc([N+](=O)[O-])cc2s1	3.31	485	633	1.3					
COc1ccc(C2CC(Nc3nc4ccccc4s3)=NN2C(C)=O)cc1 (configuration not stated)	3.65	226	369	1.63					
O=C(/C=C/c1ccccc1)Nc1nc2ccc(Cl)cc2s1	3.37	425	570	1.34					
Cc1ccc2nc(NC(=O)/C=C/c3ccc(Cl)cc3)sc2c1	3.82	152	408	2.67					

Compound	pED50 (Mus musculus [1])	ED50 (Mus musculus [1]) [µmol/kg]	TD50 at 1 min [2] [µmol/kg]	PI (Mus musculus [3])	ED50 (Mus musculus [4]) [µmol/kg]	Activity (Rattus norvegicus [5]) [s]	Activity (Mus musculus [6]) [%]	Activity (Rattus norvegicus [7]) [s]	Activity (Rattus norvegicus [8]) [s]
CC(=O)N1N=C(Nc2nc3ccc([N+](=O)[O-])cc3s2)CC1c1ccc(Cl)cc1 (configuration not stated)	3.88	132	328	2.48	138				
O=C(/C=C/c1ccc(O)cc1)Nc1nc2ccc([N+](=O)[O-])cc2s1	3.42	382	602	1.57					
CC(=O)N1N=C(Nc2nc3ccc(Cl)cc3s2)CC1c1ccc(Cl)cc1 (configuration not stated)	4.1	79.5	345	4.35	81.5		31.66	134	
COc1ccc(C2CC(Nc3nc4ccccc4s3)=NN2C(C)=O)cc1O (configuration not stated)	3.59	259	382	1.47					
O=C(/C=C/c1ccco1)Nc1nc2ccccc2s1	3.11	781	898	1.15					
Cc1ccc2nc(NC(=O)/C=C/c3ccc(O)cc3)sc2c1	3.57	271	387	1.42					
O=C(/C=C/c1ccc(Cl)cc1)Nc1nc2ccccc2s1	3.44	367	402	1.1					
COc1ccc(C2CC(Nc3nc4ccc(Cl)cc4s3)=NN2C(C)=O)cc1 (configuration not stated)	4.03	93.3	187	2.01	97.3		35.91		88
CC(=O)N1N=C(Nc2nc3ccc([N+](=O)[O-])cc3s2)CC1c1ccco1 (configuration not stated)	3.56	274	355	1.29					
O=C(/C=C/c1ccccc1)Nc1nc2ccccc2s1	3.19	646	832	1.28					
COc1ccc(/C=C/C(=O)Nc2nc3ccc(Cl)cc3s2)cc1	3.59	259	465	1.79					
COc1ccc(/C=C/C(=O)Nc2nc3ccccc3s2)cc1O	3.31	495	556	1.12					
COc1ccc(/C=C/C(=O)Nc2nc3ccc([N+](=O)[O-])cc3s2)cc1	3.5	315	466	1.47					
CC(=O)N1N=C(Nc2nc3ccccc3s2)CC1c1ccccc1 (configuration not stated)	3.5	315	498	1.57					
CC(=O)N1N=C(Nc2nc3ccc(Cl)cc3s2)CC1c1ccco1 (configuration not stated)	3.67	212	387	1.82					
O=C(/C=C/c1ccco1)Nc1nc2ccc([N+](=O)[O-])cc2s1	3.22	597	834	1.39					
COc1ccc(/C=C/C(=O)Nc2nc3ccc([N+](=O)[O-])cc3s2)cc1O	3.43	372	793	2.13					
CC(=O)N1N=C(Nc2nc3ccc(Cl)cc3s2)CC1c1ccc(O)cc1 (configuration not stated)	3.97	106	210	1.97	107				
COc1ccc(/C=C/C(=O)Nc2nc3ccc(C)cc3s2)cc1	3.68	209	468	2.24					
CC(=O)N1N=C(Nc2nc3ccccc3s2)CC1c1ccco1 (configuration not stated)	3.42	382	538	1.41					
CC(=O)N1N=C(Nc2nc3ccc([N+](=O)[O-])cc3s2)CC1c1ccccc1 (configuration not stated)	3.67	216	357	1.65					
O=C1NC(=O)C(c2ccccc2)(c2ccccc2)N1 [PHENYTOIN]		13.8	110	8.01					
